Laboratory results as given in ChEMBL document CHEMBL1134785, “Synthesis and biological evaluation of prostaglandin-F alkylphosphinic acid derivatives as bone anabolic agents for the treatment of osteoporosis” (J Med Chem, 2001).

Experiments:
Rattus norvegicus [1] = experiment: Bone Formation rate/bone measured Histomorphometrically after a dose of 6000 ug/kg in proximal tibial metaphysis; assay type: functional
Procedure, shortened: (§1)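 Proximal tibial metaphysis, 1 to 4 mm distal to the growth plate–metaphyseal junction, assessed by histomorphometry in 6-month-old female rats. Rats were ovariectomized (OVX) 60 days before dosing, then given daily injections for 60 days. Fluorochrome labels were xylenol orange 90 mg/kg before treatment and calcein 10 mg/kg at 14 and 4 days before sacrifice. Groups were compared with vehicle by ANOVA plus LSD test.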

Rattus norvegicus [2] = experiment: Periosteal mineralizing surface measured Histomorphometrically after a does of 6000 ug/kg in Tibial Diaphysis; assay type: functional
Procedure, shortened: (§2)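 A positive-control group of ovariectomized rats was injected daily at 6 mg/kg/day for 60 days, starting 60 days after surgery. Xylenol orange (90 mg/kg) was given before treatment and calcein (10 mg/kg) 14 and 4 days before sacrifice. Tibiae were read by fluorescent-light histomorphometry.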

Rattus norvegicus [3] = experiment: Derived trabecular thickness measured using micro Computed Tomography(CT) after a dose of 6000 ug/kg in Vertebral Bone; assay type: functional, Trabecula
Procedure, shortened: (§3)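 Micro-CT of the fifth lumbar vertebra, measuring cancellous bone volume and architecture. Rats were 6 months old, OVX 60 days before treatment, then dosed daily for 60 days. Test-agent doses were 10–3000 µg/kg, given as a once-daily subcutaneous injection; 6 mg/kg/day was given to the positive-control group. Groups were compared with vehicle by ANOVA plus LSD test.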

Rattus norvegicus [4] = experiment: Derived trabecular no measured using micro Computed Tomography(CT) after a dose of 6000 ug/kg in Vertebral Bone; assay type: functional, Trabecula; procedure, shortened: as §3
Rattus norvegicus [5] = experiment: Mineral apposition measured Histomorphometrically after a dose of 6000 ug/kg in proximal tibial metaphysis; assay type: functional
Procedure, shortened: (§4)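 Positive-control arm: rats ovariectomized at six months, then from day 60 given PGE2 at 6 mg/kg/day for 60 days. Labels were xylenol orange 90 mg/kg before treatment and calcein 10 mg/kg 14 and 4 days before sacrifice. The tibia was read by fluorescent-light histomorphometry; metaphysis region 1–4 mm distal to the growth plate junction.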

Rattus norvegicus [6] = experiment: Directly measured thickness measured using micro Computed Tomography(CT) after a dose of 6000 ug/kg in Vertebral Bone; assay type: functional; procedure, shortened: as §3
Rattus norvegicus [7] = experiment: Mineralizing apposition measured Histomorphometrically after a dose of 6000 ug/kg in […]; assay type: functional
Rattus norvegicus [8] = experiment: Bone Volume /Tissue Volume (%)measured using micro Computed Tomography(CT) after a dose of 6000 ug/kg in Vertebral Bone; assay type: functional; procedure, shortened: as §3
Rattus norvegicus [9] = experiment: Trabecular no measured Histomorphometrically after a dose of 6000 ug/kg in proximal tibial metaphysis; assay type: functional, Trabecula
Procedure, shortened: (§5)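 A positive-control group of ovariectomized rats was injected daily at 6 mg/kg/day for 60 days, beginning 60 days post-surgery. Fluorochrome labels were xylenol orange (90 mg/kg) before treatment and calcein (10 mg/kg) 14 and 4 days before sacrifice. Histomorphometry covered the proximal tibial metaphysis 1-4 mm below the growth plate-metaphyseal junction.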

Rattus norvegicus [10] = experiment: Endosteal mineralizing surface measured Histomorphometrically after a does of 6000 ug/kg in Tibial Diaphysis; assay type: functional
Rattus norvegicus [11] = experiment: Bone Volume /Tissue Volume (%)measured Histomorphometrically after a dose of 6000 ug/kg in proximal tibial metaphysis; assay type: functional; procedure, shortened: as §1
Rattus norvegicus [12] = experiment: Tissue area measured Histomorphometrically after a dose of 6000 ug/kg in Tibial Diaphysis; assay type: functional; procedure, shortened: as §2
Rattus norvegicus [13] = experiment: Bone Formation rate/tissue vol measured Histomorphometrically after a does of 6000 ug/kg in proximal tibial metaphysis; assay type: functional; procedure, shortened: as §1
Rattus norvegicus [14] = experiment: Connectivity density measured using micro Computed Tomography(CT) after a dose of 6000 ug/kg in Vertebral Bone; assay type: functional; procedure, shortened: as §3
Rattus norvegicus [15] = experiment: Endosteal eroded surface measured Histomorphometrically after a dose of 6000 ug/kg in Tibial Diaphysis; assay type: functional
Procedure, shortened: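 Tibial histomorphometry in 6-month-old rats, OVX 60 days before treatment, then daily injection for 60 days. Vehicle was acetate-buffered saline with methylcellulose and polyoxyethylenesorbitan monooleate. Rats received xylenol orange 90 mg/kg before treatment and calcein 10 mg/kg at 14 and 4 days pre-sacrifice. Rats were killed by cardiac puncture under ketamine/xylazine. Groups were compared with vehicle by ANOVA plus LSD test.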

Rattus norvegicus [16] = experiment: Marrow area measured Histomorphometrically after a dose of 6000 ug/kg in Tibial Diaphysis; assay type: functional
Rattus norvegicus [17] = experiment: Trabecular thickness measured Histomorphometrically after a dose of 6000 ug/kg in proximal tibial metaphysis; assay type: functional, Trabecula; procedure, shortened: as §5
Rattus norvegicus [18] = experiment: Mineral surface/bone surface measured Histomorphometrically after a dose of 6000 ug/kg in proximal tibial metaphysis; assay type: functional; procedure, shortened: as §4

Work on `CCCCC[C@H](O)/C=C/[C@H]1[C@H](O)CC(=O)[C@@H]1C/C=C\CCCC(=O)O` [DINOPROSTONE] yielded an Activity (Rattus norvegicus [1]) of 394.7%, a Periosteal mineralizing surface (Rattus norvegicus [2]) of 58.37% and a Derived trabecular thickness (Rattus norvegicus [3]) of 95.1 µm. The Derived trabecular number (Rattus norvegicus [4]) was 4.6 1/mm, the Mineral apposition rate (Rattus norvegicus [5]) was 1.19 µm/day and the Directly measured thickness (Rattus norvegicus [6]) was 149 µm. The Mineralizing apposition rate (Rattus norvegicus [7]) was 1.33 µm/day, the Activity (Rattus norvegicus [8]) was 43.79% and the Trabecular no. (Rattus norvegicus [9]) was 1.76. It also gave an Endosteal mineralizing surface (Rattus norvegicus [10]) of 61.22%, an Activity (Rattus norvegicus [11]) of 11.65% and a Tissue area (Rattus norvegicus [12]) of 5.22 mm. The Activity (Rattus norvegicus [13]) was 45.62%, the Connectivity density (Rattus norvegicus [14]) was 47.81 mm**-3 and the Endosteal eroded surface (Rattus norvegicus [15]) was 0.79%. For the same molecule, the Marrow area (Rattus norvegicus [16]) was 0.76 mm, the Trabecular thickness (Rattus norvegicus [17]) was 66.14 and the Activity (Rattus norvegicus [18]) was 36.23%.
